One block for each compound: values may come before it.
Tests used:
[1] = Growth inhibition of human U373MG cells containing U373IRES plasmid after 1 hr; assay type: functional, cell-based, U-373MG ATCC; details: U373 MG
Method in brief: (§1)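 U373MG glioblastoma cells (vector U373IRES, hCE1-overexpressing UhCE1, or hiCE-overexpressing UhiCE) were cultured in DMEM with 10% fetal calf serum and no antibiotics. They were exposed to graded prodrug for 1 h. Growth inhibition was measured as IC50, with points as mean ± standard deviation of six measurements.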

[2] = Growth inhibition of human U373MG cells containing UhCE1 expressing plasmid after 1 hr; assay type: functional, cell-based, U-373MG ATCC; details: U373 MG; method in brief: as §1
[3] = Growth inhibition of human U373MG cells containing UhiCE expressing plasmid after 1 hr; assay type: functional, cell-based, U-373MG ATCC; details: U373 MG; method in brief: as §1
MCF7 [4] = assay: Growth inhibition of human MCF7 cells; assay type: functional, cell-based
[5] = Growth inhibition of human N-HepG2 cells; assay type: functional, cell-based
[6] = Growth inhibition of rat H9c2(2-1) cells; assay type: functional
[7] = Growth inhibition of […] human MCF7/Adr cells after 24 hrs in presence of human intestinal carboxylesterase; assay type: functional, cell-based; details: NCI/ADR-RES
Method in brief: (§2)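 MCF-7 or MCF-7/Adr cells in RPMI 1640 with 10% fetal calf serum were seeded and left overnight to adhere. Medium was then replaced with complete medium holding prodrug in DMSO (1% final), alone or with additive: recombinant hiCE 250 ng/mL, hCE1 2.5 µg/mL, pig liver esterase 30 µg/mL, or N-Hep G2 lysate 83.5 µg protein/mL. Exposure was 24 h, then fresh medium.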

[8] = Growth inhibition of doxorubicin-resistant human MCF7/Adr cells after 24 hrs; assay type: functional, cell-based; details: NCI/ADR-RES; method in brief: as §2
SK-HEP1 = assay: Growth inhibition of human SK-HEP-1 cells; assay type: functional, cell-based
[9] = Growth inhibition of human U373IRES cells after 1 hr; assay type: functional, U-373MG ATCC; method in brief: as §1
Sus scrofa = species on record: Sus scrofa; assay: Hydrolysing activity of pig liver esterase assessed as doxorubicin production
[10] = Growth inhibition of human U373MG cells containing UhiCE expressing plasmid after 1 hr relative to pentyl PABC-Doxorubicin; assay type: functional, U-373MG ATCC
Method in brief: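 UhiCE cells were preincubated 2 h with 10 µM benzil, a membrane-permeable CE inhibitor, before 1 h prodrug exposure. IC50 was compared with prodrug alone, using means of six measurements.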

Homo sapiens = species on record: Homo sapiens; assay: Hydrolysing activity of human recombinant intestinal carboxylesterase
Method in brief: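 Recombinant baculovirus-expressed hiCE (26 µg/mL) was incubated with 50 µM prodrug in 5% DMSO with FBS/RPMI/PBS pH 7.4. Timed aliquots were quenched in equal-volume ethanol, held at -20 °C overnight and centrifuged. 1 unit = 1 µM Dox per hour; specific activity is per mg protein.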

MCF7 [11] = assay: Growth inhibition of doxorubicin-sensitive human MCF7 cells after 24 hrs in presence of N-Hep G2 lysate relative to pentyl PABC-Doxorubicin; assay type: functional
MCF7 [12] = assay: Growth inhibition of doxorubicin-sensitive human MCF7 cells after 24 hrs in presence of pig liver esterase; assay type: functional, cell-based; details: MCF7, 24 h; method in brief: as §2
[13] = Growth inhibition of […] human MCF7/Adr cells after 24 hrs in presence of human intestinal carboxylesterase relative to pentyl PABC-Doxorubicin; assay type: functional, NCI/ADR-RES
[14] = Growth inhibition of […] human MCF7/Adr cells after 24 hrs in presence of N-Hep G2 lysate relative to pentyl PABC-Doxorubicin; assay type: functional, NCI/ADR-RES
[15] = Growth inhibition of human MCF7/Adr cells; assay type: functional, cell-based; details: NCI/ADR-RES
MCF7 [16] = assay: Growth inhibition of doxorubicin-sensitive human MCF7 cells after 24 hrs in presence of human intestinal carboxylesterase relative to pentyl PABC-Doxorubicin; assay type: functional
MCF7 [17] = assay: Growth inhibition of doxorubicin-sensitive human MCF7 cells after 24 hrs in presence of human intestinal carboxylesterase; assay type: functional, cell-based; details: MCF7, 24 h; method in brief: as §2
MCF7 [18] = assay: Growth inhibition of doxorubicin-sensitive human MCF7 cells after 24 hrs in presence of pig liver esterase relative to pentyl PABC-Doxorubicin; assay type: functional
HepG2 = assay: Growth inhibition of human HepG2 cells; assay type: functional, cell-based
MCF7 [19] = assay: (§3) Growth inhibition of doxorubicin-sensitive human MCF7 cells after 24 hrs; assay type: functional, cell-based; details: MCF7, 24 h; method in brief: as §2
MCF7 [20] = assay: as §3; assay type: functional; method in brief: as §2
[21] = Growth inhibition of […] human MCF7/Adr cells after 24 hrs in presence of N-Hep G2 lysate; assay type: functional, cell-based; details: NCI/ADR-RES; method in brief: as §2
[22] = Growth inhibition of doxorubicin-resistant human MCF7/Adr cells after 24 hrs in presence of human intestinal carboxylesterase; assay type: functional, NCI/ADR-RES; method in brief: as §2
MCF7 [23] = assay: Growth inhibition of doxorubicin-sensitive human MCF7 cells after 24 hrs in presence of N-Hep G2 lysate; assay type: functional, cell-based; details: MCF7, 24 h; method in brief: as §2
[24] = Growth inhibition of […] human MCF7/Adr cells after 24 hrs in presence of human carboxylesterase 1 relative to pentyl PABC-Doxorubicin; assay type: functional, NCI/ADR-RES
MCF7 [25] = assay: Growth inhibition of doxorubicin-sensitive human MCF7 cells after 24 hrs in presence of human carboxylesterase 1 relative to pentyl PABC-Doxorubicin; assay type: functional
MCF7 [26] = assay: Growth inhibition of doxorubicin-sensitive human MCF7 cells after 24 hrs in presence of human carboxylesterase 1; assay type: functional, cell-based; details: MCF7, 24 h; method in brief: as §2
[27] = Growth inhibition of human MCF7/Adr cells after 24 hrs in presence of human carboxylesterase 1; details: NCI/ADR-RES

Structure (SMILES): COc1cccc2c1C(=O)c1c(O)c3c(c(O)c1C2=O)C[C@@](O)(C(=O)CO)C[C@@H]3OC1C[C@H](N)[C@H](O)[C@H](C)O1 (single isomer, unassigned) [DOXORUBICIN]
IC50 [1]: 158 nM
IC50 [2]: 158 nM
IC50 [3]: 200 nM

IC50 (MCF7 [4]): 2510 nM
IC50 (SK-HEP1): 1000 nM
Activity (Sus scrofa): 47 µM/h
Activity (Homo sapiens): 0.065 µM/h
IC50 (MCF7 [12]): 3.98 nM
IC50 (MCF7 [17]): 15.8 nM
IC50 (HepG2): 50.1 nM
IC50 (MCF7 [19]): > 1000 nM
IC50 (MCF7 [23]): 251 nM
Structure (SMILES): CCCCCOC(=O)Nc1ccc(COC(=O)N2CO[C@@H]3[C@H](C)O[C@H](O[C@H]4C[C@](O)(C(=O)CO)Cc5c(O)c6c(c(O)c54)C(=O)c4c(OC)cccc4C6=O)C[C@@H]32)cc1
IC50 [5]: 20 nM
IC50 [1]: > 1000 nM
IC50 [2]: > 1000 nM
IC50 [6]: 631 nM
IC50 [7]: 12.6 nM
IC50 [8]: > 1000 nM
Fold change [9]: 1
Fold change [10]: >20
Fold change (MCF7 [11]): >4
Fold change [13]: >79
Fold change [14]: >6
IC50 [15]: 316 nM
Fold change (MCF7 [16]): >63
Fold change (MCF7 [18]): >100
Fold change (MCF7 [20]): 1
IC50 [21]: 158 nM
Fold change [22]: > 79

IC50 (MCF7 [26]): 1000 nM
IC50 (MCF7 [19]): > 1000 nM
IC50 [27]: 794 nM
Structure (SMILES): O=S(=O)(Nc1ccc(NS(=O)(=O)c2ccc(Cl)cc2)cc1)c1ccc(Cl)cc1
Fold change [24]: >1
IC50 [8]: > 1000 nM
Fold change (MCF7 [25]): >1

— ChEMBL document CHEMBL1140724, “Identification of human intestinal carboxylesterase as the primary enzyme for activation of a doxazolidine carbamate prodrug” (J Med Chem, 2008)
